Laboratory results reported in ChEMBL document CHEMBL1255223, “Structure-activity relationship study of first selective inhibitor of excitatory amino acid transporter subtype 1: 2-Amino-4-(4-methoxyphenyl)-7-(naphthalen-1-yl)-5-oxo-5,6,7,8-tetrahydro-4H-chromene-3-carbonitrile (UCPH-101)” (J Med Chem, 2010).
Activity calls are given as the source filed them. No cut-off for these calls is given here.

Legend:
[1] = target: Excitatory amino acid transporter 1 (Homo sapiens, UniProt P43003); assay: Inhibition of human EAAT1 expressed in HEK293 cells by [3H]D-Asp uptake assay; format: cell-based; conditions: for pIC50: hek293
Excitatory amino acid transporter 1, sequence (P43003 whole entry): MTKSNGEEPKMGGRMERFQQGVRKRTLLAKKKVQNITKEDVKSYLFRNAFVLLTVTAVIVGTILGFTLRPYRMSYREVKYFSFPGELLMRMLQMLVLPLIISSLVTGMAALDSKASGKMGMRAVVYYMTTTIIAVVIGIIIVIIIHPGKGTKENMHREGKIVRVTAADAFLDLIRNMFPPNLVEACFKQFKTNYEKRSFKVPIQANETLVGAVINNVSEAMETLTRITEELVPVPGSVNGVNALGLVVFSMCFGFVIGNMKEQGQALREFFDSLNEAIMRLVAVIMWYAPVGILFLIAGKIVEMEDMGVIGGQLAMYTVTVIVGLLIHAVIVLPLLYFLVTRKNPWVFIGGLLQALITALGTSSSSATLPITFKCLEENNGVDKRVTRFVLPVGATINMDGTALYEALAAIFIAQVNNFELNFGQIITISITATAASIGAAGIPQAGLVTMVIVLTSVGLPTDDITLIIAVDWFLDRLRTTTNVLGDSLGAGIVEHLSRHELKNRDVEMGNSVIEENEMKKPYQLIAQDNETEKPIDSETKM

[2] = target: Excitatory amino acid transporter 2 (Homo sapiens) (UniProt P43004); assay: Inhibition of human EAAT2 expressed in HEK293 cells at 100 uM by [3H]D-Asp uptake assay; format: cell-based
Excitatory amino acid transporter 2 (Homo sapiens), sequence (P43004 whole entry): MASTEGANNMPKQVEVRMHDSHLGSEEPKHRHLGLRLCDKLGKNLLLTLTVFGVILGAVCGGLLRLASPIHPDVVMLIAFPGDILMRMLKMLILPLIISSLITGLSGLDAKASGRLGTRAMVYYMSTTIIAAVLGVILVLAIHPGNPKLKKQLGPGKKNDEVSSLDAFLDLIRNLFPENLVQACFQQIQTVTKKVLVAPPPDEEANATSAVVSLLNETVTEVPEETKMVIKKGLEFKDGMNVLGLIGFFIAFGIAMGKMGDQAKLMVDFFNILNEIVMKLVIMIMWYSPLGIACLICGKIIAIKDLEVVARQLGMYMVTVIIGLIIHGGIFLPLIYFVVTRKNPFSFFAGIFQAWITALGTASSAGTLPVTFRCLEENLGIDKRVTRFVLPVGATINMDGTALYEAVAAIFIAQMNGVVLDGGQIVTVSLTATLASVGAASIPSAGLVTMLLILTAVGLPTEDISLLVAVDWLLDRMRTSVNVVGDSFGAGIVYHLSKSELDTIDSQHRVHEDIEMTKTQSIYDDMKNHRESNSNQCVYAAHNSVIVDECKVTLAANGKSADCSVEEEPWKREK
Outline: (§1)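 [3H]-D-Asp uptake was measured in HEK293 cell lines expressing EAAT2 or EAAT3. Each analogue was tested at the highest concentration possible for it (75, 100, 300 or 1000 μM) to assess inhibitory activity.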

[3] = target: T1, Excitatory amino acid transporter 3 (Homo sapiens) (UniProt P43005); assay: Inhibition of human EAAT3 expressed in HEK293 cells at 100 uM by [3H]D-Asp uptake assay; format: cell-based; outline: as §1
T1 sequence (whole entry): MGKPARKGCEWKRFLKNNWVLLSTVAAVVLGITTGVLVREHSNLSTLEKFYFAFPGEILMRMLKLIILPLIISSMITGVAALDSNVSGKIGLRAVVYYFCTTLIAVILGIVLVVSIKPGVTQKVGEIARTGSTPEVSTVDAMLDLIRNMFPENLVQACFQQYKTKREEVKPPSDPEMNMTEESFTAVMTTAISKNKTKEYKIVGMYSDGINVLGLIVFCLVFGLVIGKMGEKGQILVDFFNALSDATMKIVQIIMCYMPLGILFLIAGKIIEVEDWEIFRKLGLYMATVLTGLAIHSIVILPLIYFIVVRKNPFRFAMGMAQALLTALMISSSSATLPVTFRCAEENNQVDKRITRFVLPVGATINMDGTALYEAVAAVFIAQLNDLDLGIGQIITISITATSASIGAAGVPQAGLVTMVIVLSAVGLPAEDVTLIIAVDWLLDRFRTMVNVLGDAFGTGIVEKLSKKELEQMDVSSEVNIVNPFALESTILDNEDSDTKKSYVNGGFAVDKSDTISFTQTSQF

[4] = target: Excitatory amino acid transporter 2 (Homo sapiens) (UniProt P43004); assay: Inhibition of human EAAT2 expressed in HEK293 cells at 300 uM by [3H]D-Asp uptake assay; format: cell-based; outline: as §1
[5] = target: T1, Excitatory amino acid transporter 3 (Homo sapiens); assay: Inhibition of human EAAT3 expressed in HEK293 cells at 300 uM by [3H]D-Asp uptake assay; format: cell-based; outline: as §1
[6] = Terminal half life in Sprague-Dawley rat at 10 mg/kg; format: ADME, organism-based; set-up: dose 10 mg/kg; conditions: in vivo, read-out: beta t1/2
Outline: (§2)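 Male Sprague-Dawley rats (225 g at arrival) received an oral dose of 10 mg/kg, formulated in 100% PEG400 (5 mL/kg). Three groups (n = 3/group) were sampled at 0.5, 1 and 2 h for cardiac EDTA plasma (under isoflurane) and whole brain homogenized in 70% acetonitrile. UPLC-MS/MS quantitation used an internal standard, with a brain limit of quantification of 10 ng/g.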

[7] = test system: Brain; assay: Drug level in Sprague-Dawley rat brain at 10 mg/kg; format: ADME, organism-based; set-up: dose 10 mg/kg; conditions: in vivo; outline: as §2
[8] = target: Excitatory amino acid transporter 2 (Homo sapiens) (UniProt P43004); assay: Inhibition of human EAAT2 expressed in HEK293 cells at 75 uM by [3H]D-Asp uptake assay; format: cell-based; outline: as §1
[9] = target: T1, Excitatory amino acid transporter 3 (Homo sapiens); assay: Inhibition of human EAAT3 expressed in HEK293 cells at 75 uM by [3H]D-Asp uptake assay; format: cell-based; outline: as §1
[10] = target: Excitatory amino acid transporter 2 (Homo sapiens) (UniProt P43004); assay: Inhibition of human EAAT2 expressed in HEK293 cells at 1000 uM by [3H]D-Asp uptake assay; format: cell-based; outline: as §1
[11] = target: T1, Excitatory amino acid transporter 3 (Homo sapiens); assay: Inhibition of human EAAT3 expressed in HEK293 cells at 1000 uM by [3H]D-Asp uptake assay; format: cell-based; outline: as §1

## NC1=CC(c2ccccc2)C2=C(CC(c3ccccc3)CC2=O)O1 (stereo unspecified)
[1]
  pIC50: < 4
[1]; read-out: IC50
  IC50: > 100 µM
[2]
  inhibition: inactive
[3]
  inhibition: inactive

## N#CC1=C(N)OC2=C(C(=O)CC(c3ccccc3)C2)C1c1ccccc1F (stereo unspecified)
[2]
  inhibition: inactive
[3]
  inhibition: inactive

## CC1CC(=O)C2=C(C1)OC(N)=C(C#N)C2c1ccc2c(c1)OCO2 (stereo unspecified)
[1]; read-out: pIC50 (converted)
  IC50: > 316 µM
[4]
  inhibition: inactive
[5]
  inhibition: inactive

## N#CC1=C(N)OC2=C(C(=O)N[C@@H](c3ccccc3)C2)[C@@H]1c1ccccc1 (relative stereo)
[1]; read-out: IC50
  IC50: > 300 µM
[1]; read-out: pIC50 (converted)
  IC50: > 316 µM
[4]
  inhibition: inactive
[5]
  inhibition: inactive

## N#CC1=C(N)OC2=C(C(=O)O[C@H](c3ccccc3)C2)[C@@H]1c1ccccc1 (relative stereo)
[1]; read-out: IC50
  IC50: > 300 µM
[1]; read-out: pIC50 (converted)
  IC50: > 316 µM
[4]
  inhibition: inactive
[5]
  inhibition: inactive

## NC(=O)C1=C(N)OC2=C(C(=O)CC(c3ccccc3)C2)C1c1ccccc1 (stereo unspecified)
[1]
  pIC50: < 4
[1]; read-out: IC50
  IC50: > 100 µM
[2]
  inhibition: inactive
[3]
  inhibition: inactive

## COc1ccc(C2C(C#N)=C(N)OC3=C2C(=O)CC(Cc2ccccc2)C3)cc1 (stereo unspecified)
[1]; read-out: IC50
  IC50: 5.1 µM
[1]; read-out: pIC50 (converted)
  IC50: 4.79 µM
[2]
  inhibition: inactive
[3]
  inhibition: inactive

## CC1C(C#N)=C(N)OC2=C1C(=O)CC(c1ccccc1)C2 (stereo unspecified)
[4]
  inhibition: inactive
[5]
  inhibition: inactive

## COc1ccc(C2C(C#N)=C(N)OC3=C2C(=O)CC(c2ccc4ccccc4c2)C3)cc1 (stereo unspecified)
[1]; read-out: IC50
  IC50: 3.2 µM
[4]
  inhibition: inactive
[5]
  inhibition: inactive

## N#CC1=C(N)OC2=C(C(=O)O[C@@H](c3ccccc3)C2)[C@@H]1c1ccccc1 (relative stereo)
[1]; read-out: IC50
  IC50: > 300 µM
[1]; read-out: pIC50 (converted)
  IC50: > 316 µM
[4]
  inhibition: inactive
[5]
  inhibition: inactive

## COc1ccc(C2C(C#N)=C(N)OC3=C2C(=O)CC(c2cccc4ccccc24)C3)cc1 (stereo unspecified)
[4]
  inhibition: inactive
[5]
  inhibition: inactive
[6]
  half-life: 30 min
[7]
  Drug uptake: < 10 ng/g

## COC(=O)C1=C(N)OC2=C(C(=O)CC(c3ccccc3)C2)C1c1ccccc1 (stereo unspecified)
[1]; read-out: IC50
  IC50: > 300 µM
[1]; read-out: pIC50 (converted)
  IC50: > 316 µM
[4]
  inhibition: inactive
[5]
  inhibition: inactive

## CC(C)(C)OC(=O)C1=C(N)OC2=C(C(=O)CC(c3ccccc3)C2)C1c1ccccc1 (stereo unspecified)
[1]; read-out: IC50
  IC50: > 75 µM
[1]; read-out: pIC50 (converted)
  IC50: > 158 µM
[8]
  inhibition: inactive
[9]
  inhibition: inactive

## N#CC1=C(N)OC2=C(C(=O)N[C@H](c3ccccc3)C2)[C@@H]1c1ccccc1 (relative stereo)
[1]; read-out: IC50
  IC50: > 300 µM
[1]; read-out: pIC50 (converted)
  IC50: > 316 µM
[4]
  inhibition: inactive
[5]
  inhibition: inactive

## N#CC1=COC2=C(C(=O)CC(c3ccccc3)C2)C1c1ccccc1 (stereo unspecified)
[1]
  pIC50: < 4
[1]; read-out: IC50
  IC50: > 100 µM
[2]
  inhibition: inactive
[3]
  inhibition: inactive

## N#CC1=C(N)OC2=C(C1)C(=O)CC(c1ccccc1)C2 (stereo unspecified)
[1]; read-out: pIC50 (converted)
  IC50: > 316 µM
[4]
  inhibition: inactive
[5]
  inhibition: inactive

## CC(=O)NC1=C(C#N)C(c2ccccc2)C2=C(CC(c3ccccc3)CC2=O)O1 (stereo unspecified)
[1]
  pIC50: < 4
[1]; read-out: IC50
  IC50: > 100 µM
[2]
  inhibition: inactive
[3]
  inhibition: inactive

## CC1C(C#N)=C(N)OC2=C1C(=O)CC(c1cccc3ccccc13)C2 (stereo unspecified)
[1]; read-out: IC50
  IC50: 0.43 µM
[1]; read-out: pIC50 (converted)
  IC50: 0.339 µM
[2]
  inhibition: inactive
[3]
  inhibition: inactive

## CCO/C=N/C1=C(C#N)C(c2ccccc2)C2=C(CC(c3ccccc3)CC2=O)O1 (stereo unspecified)
[1]
  pIC50: < 3
[1]; read-out: IC50
  IC50: > 1000 µM
[10]
  inhibition: inactive
[11]
  inhibition: inactive

## N#CC1=C(N)OC2=C(C(=O)CCC2)C1c1ccccc1F (stereo unspecified)
[1]; read-out: pIC50 (converted)
  IC50: > 316 µM
[4]
  inhibition: inactive
[5]
  inhibition: inactive

## N#CC1=C(N)OC2=C(C(=O)CC(c3ccccc3)C2)C1c1ccccc1 (stereo unspecified)
[1]; read-out: IC50
  IC50: 3.8 µM
[1]; read-out: pIC50 (converted)
  IC50: 6.31 µM
[10]
  inhibition: inactive
[11]
  inhibition: inactive
